Data set [1] in a line: Cytotoxicity against human PC-3 cells assessed as inhibition of cell growth incubated for 72 hrs by CellTiter 96 aqueous assay. Format: toxicity, cell-based. In outline: (§1)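 PC-3 or MDA-MB-231 cells were treated the day after seeding with serial dilutions, from 2000 nM for conjugates and 100 nM for MMAE, for 72 h. Then the assay was stopped, or run 72 h more after a medium change (single) or re-treatment (double). Controls got 0.05 % DMSO. Read-out was MTS absorbance at 490 nm after 90 min. IC50 by non-linear regression; ≥2 experiments, triplicates.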

Data set [2] is described as follows: Cytotoxicity against human cells MDA-MB-231 assessed as inhibition of cell growth incubated for 72 hrs by CellTiter 96 aqueous assay. The format is toxicity, cell-based. The following applies: MDA-MB-231 cells. In outline:
as §1

The nature of data set [3]: Cytotoxicity against human PC-3 cells assessed as inhibition of cell growth incubated with compound for 72 hrs followed by further incubated for 72 hrs (single treatment) by CellTiter 96 aqueous assay. Format: toxicity, cell-based. In outline:
as §1

A short description of data set [4]: Cytotoxicity against human PC-3 cells assessed as inhibition of cell growth incubated for 72 hrs and followed by treated with compound continued incubation for further 72 hrs (double treatment) after retreatment of compound by CellTiter 96 aqueous assay. The format is toxicity, cell-based. In outline:
as §1

Data set [5] in a line: Cytotoxicity against human MDA-MB-231 cells assessed as inhibition of cell growth incubated with compound for 72 hrs followed by further incubated for 72 hrs (single treatment) by CellTiter 96 aqueous assay. Format: toxicity, cell-based. In outline:
as §1

Data set [6] can be described thus: Cytotoxicity against human MDA-MB-231 cells assessed as inhibition of cell growth incubated for 72 hrs and followed by treated with compound continued incubation for further 72 hrs (double treatment) after retreatment of compound by CellTiter 96 aqueous assay. The format is toxicity, cell-based. In outline:
as §1

Data set [7] concerns PC-3. As to the kind of experiment: Antitumor activity against human PC-3 cells xenografted in mouse assessed as median survival day at 1 mg/kg, ip administration for 33 days. Format: functional. Particulars: time 33 day.
Data set [8] relates to PC-3. The data set is described as follows: Antitumor activity against human PC-3 cells xenografted in mouse assessed as reduction in tumour volume relative to control. Format: functional. Further details: scale not given: the % may be the effect or the level left. In outline:
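Acute study in mice bearing subcutaneous PC-3 tumours. Single i.p. dose (0.1 mL) 9 days after inoculation, at a mean tumour volume of 62 mm³. Eight per group, randomized. Conjugates at 2 mg/kg MMAE-content, free MMAE at 1 mg/kg, in 5 % DMSO in water; solvent controls. Calliper volume V = ab²×π/6. Sacrifice at 20 % weight loss or 2000 mm³.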
For orientation: Xenograft models place foreign cells or tissue in a host animal.

Data set [9] is described as follows: Biodistribution in mouse xenografted with human PC-3 cells assessed as tumour environment incubated for 24 hrs by LC-HRMS. Format: ADME, organism-based, Neoplasm. The following applies: in vivo. In outline:
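Mice bearing PC-3 xenografts received a single 2 mg/kg i.p. dose. Blood, tumour, liver, kidneys, heart, lungs and pancreas were collected at 1, 6 and 24 h and pooled per group. Tissues were homogenised in water (1:2 w/v) and centrifuged. Released MMAE was measured by LC-HRMS and expressed as %ID/g (n = 3).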

Data set [10] in a line: Biodistribution in kidney mouse xenografted with human PC-3 cells incubated for 24 hrs by LC-HRMS. The following applies: in vivo. Format: ADME, organism-based. In outline:
(§2)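 Mice bearing s.c. PC-3 tumours given a single i.p. dose of 2 mg/kg; 3 mice per time point, sampled at 1, 6 and 24 h. Blood, tumour, liver, kidneys, heart, lungs and pancreas pooled per group and homogenised in water (1:2 w/v); supernatants analysed for MMAE by LC-HRMS; expressed as %ID/g.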

The nature of data set [11]: Biodistribution in liver of mouse xenografted with human PC-3 cells incubated for 24 hrs by LC-HRMS. Format: ADME, organism-based. Particulars: in vivo. In outline:
as §2

A short description of data set [12]: Biodistribution in mouse pancreas xenografted with human PC-3 cells assessed as parent compound by LC-HRMS. The format is ADME, organism-based. Particulars: in vivo. In outline: as §2
Data set [13] in a line: Biodistribution in mouse pancreas xenografted with human PC-3 cells by LC-HRMS relative to control. Format: ADME, organism-based. The following applies: in vivo.
Data set [14] deals with PC-3. As to the kind of experiment: Antitumor activity against human PC-3 cells xenografted with mouse assessed as median survival days at 1 mg/kg, ip (reference value: 33 days).
The target in data set [15] is T1, Gastrin-releasing peptide receptor (Homo sapiens, UniProt P30550). The data set is described as follows: Displacement of 125 I- [Tyr4] from bombesin receptor 2 in human PC-3 cells assessed as inhibition by radioligand displacement assay. Format: cell-based. In outline:
(§3)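 Competition binding on membrane preparations from PC-3 or MDA-MB-231 cells against ¹²⁵I-[Tyr⁴]-bombesin, with conjugates at 10 μM–10 pM. IC50 was taken as the concentration giving 50 % inhibition of tracer binding.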
Background: Displacement assays read how much labelled ligand stays bound in the presence of the test substance.

The target of data set [16] is T1, Gastrin-releasing peptide receptor. As to the kind of experiment: Displacement of 125 I- [Tyr4] from bombesin receptor 2 in human MDA-MB-231 cells assessed as inhibition by radioligand displacement assay. Format: cell-based. In outline: as §3
Data set [17] is described as follows: Toxicity in mouse xenografted with human PC-3 cells assessed as body weight loss at 1 mg/kg, ip administered relative to control. The following applies: in vivo, 2 mg/kg, in the assay text read “2 mg/kg” for “1 mg/kg”. Format: organism-based. In outline:
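Toxicity in mice bearing subcutaneous PC-3 tumours after a single i.p. dose 9 days post-inoculation. Free drug at 1 mg/kg, conjugates at 2 mg/kg MMAE-content, in 5 % DMSO in water; solvent controls; eight per group. Body weight followed periodically. Endpoint at 20 % weight loss; behaviour (activity, coat, stool, paleness) also scored.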

Data set [18] relates to PC-3. The data set is described as follows: Antitumor activity against human PC-3 cells xenografted in mouse assessed as inhibition in tumour growth at 0.5 mg/kg, ip administered upto 23 days. The following applies: time <= 23.0 day. Format: functional, organism-based. In outline: (§4)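 Chronic study in mice bearing subcutaneous PC-3 tumours. Dosing began 8 days after cell inoculation, at a mean tumour volume of 93 mm³. Seven per group, randomized. Four i.p. doses (0.1 mL) on days 8, 11, 16 and 23 of 0.5 mg/kg MMAE-content, in 5 % DMSO in water for injection; controls got solvent. Tumour volume by calliper, V = ab²×π/6.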

For data set [19], the system named is PC-3. The data set is described as follows: Antitumor activity against human PC-3 cells xenografted in mouse assessed as reduction in tumour weight at 0.5 mg/kg, ip administered upto 23 days relative to control. The format is functional. Details: scale not given: the % may be the effect or the level left. The following applies: time <= 23 day.
The test system of data set [20] is PC-3. As to the kind of experiment: Antitumor activity against human PC-3 cells xenografted in mouse assessed as reduction in tumour size at 0.5 mg/kg, ip administered upto 23 days relative to control. Format: functional. Details: scale not given: the % may be the effect or the level left. The following applies: time <= 23 day. In outline:
as §4

Data set [21] in a line: Toxicity in mouse xenografted with human PC-3 cells assessed as change in body weight at 0.2 mg/kg, ip administered upto 23 days. The format is organism-based. Particulars: in vivo, 0.5 mg/kg, 552 h, in the assay text read “0.5 mg/kg” for “0.2 mg/kg”. In outline:
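Chronic dosing in mice bearing PC-3 xenografts. Free MMAE at 0.2 mg/kg (conjugates at 0.5 mg/kg MMAE-content), i.p. in 5 % DMSO in water on days 8, 11, 16 and 23 after inoculation. Seven per group; solvent controls. Body weight measured at the start and at periodic intervals.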

The nature of data set [22]: Toxicity in mouse xenografted with human PC-3 cells assessed as effect on liver 0.5 mg/kg, ip administered upto 23 days. Particulars: in vivo, 552 h.
In data set [23] the test system is PC-3. The data set is described as follows: Antitumor activity against human PC-3 cells xenografted with mouse assessed as median survival days at 2 mg/kg, ip (reference value: 33 days).

Active and inactive are the calls of the source. No cut-off for these calls is given here. Square brackets hold non-standard residues; d marks the D form. Peptide text beside a SMILES is read from it. * marks the point of attachment. Dolaproine = CO[C@@H]([C@@H]1CCCN1)[C@@H](C)C(=O)O; Dil = CC[C@H](C)[C@H](NC)[C@@H](CC(=O)O)OC; X3 = C[C@@H](N*)[C@@H](O)c1ccccc1; NMeV = CN[C@H](C(=O)O)C(C)C

The results in this text go back to ChEMBL document CHEMBL6071141, “In vitro and in vivo evaluation of Bombesin-MMAE conjugates for targeted tumour therapy” (Eur J Med Chem, 2024).

T1 sequence (P30550 whole entry): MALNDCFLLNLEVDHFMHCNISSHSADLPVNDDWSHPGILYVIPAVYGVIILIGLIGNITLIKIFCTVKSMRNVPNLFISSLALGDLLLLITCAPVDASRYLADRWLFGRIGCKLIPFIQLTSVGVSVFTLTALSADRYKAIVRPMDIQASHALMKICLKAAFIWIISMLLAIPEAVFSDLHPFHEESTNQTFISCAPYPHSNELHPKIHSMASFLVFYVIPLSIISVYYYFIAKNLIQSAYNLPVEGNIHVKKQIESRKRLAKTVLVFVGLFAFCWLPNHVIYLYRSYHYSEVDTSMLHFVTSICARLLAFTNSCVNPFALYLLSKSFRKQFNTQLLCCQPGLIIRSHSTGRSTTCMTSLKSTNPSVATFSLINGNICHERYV

Broadly, the IC50 is the concentration that gives 50% inhibition. Turning to `CC[C@H](C)[C@@H]([C@@H](CC(=O)N1CCC[C@H]1[C@H](OC)[C@@H](C)C(=O)N[C@H](C)[C@@H](O)c1ccccc1)OC)N(C)C(=O)[C@@H](NC(=O)[C@@H](NC)C(C)C)C(C)C` (H-[NMeV]V[Dil][Dolaproine]-X3), the 50% inhibitory concentration (IC50) at 72 h worked out at 3.4 nM in [1] and 10.1 nM in [2]. Also, the IC50 at 144 h in data set [3] came to 0.4 nM; in data set [4] it was 0.3 nM; in data set [5], 0.2 nM; in data set [6], 0.2 nM. Also, the Survival in data set [7] and in data set [14] was 24.5 days throughout. Also, the Activity in [8] was determined as 15.9%. In addition, the Drug uptake result in [9] is listed as “Active”; in [10] it was “Active”; in data set [11] it was “Active”; in data set [12], 10.1%; in data set [13], 3.55%.

`CC[C@H](C)[C@@H]([C@@H](CC(=O)N1CCC[C@H]1[C@H](OC)[C@@H](C)C(=O)N[C@H](C)[C@@H](O)c1ccccc1)OC)N(C)C(=O)[C@@H](NC(=O)[C@H](C(C)C)N(C)C(=O)OCc1ccc(NC(=O)[C@H](CCCNC(N)=O)NC(=O)[C@@H](NC(=O)[C@H](CCC(=O)O)NC(=O)CCCCCN2C(=O)CC(SC[C@H](NC(C)=O)C(=O)NCCOCCOCCOCCOCCC(=O)N[C@H](Cc3ccccc3)C(=O)N[C@@H](CCC(N)=O)C(=O)N[C@@H](CC3=CSC4C=CC=CC34)C(=O)N[C@@H](C)C(=O)N[C@H](C(=O)NCC(=O)N[C@@H](Cc3c[nH]cn3)C(=O)N[C@@H](CC(C)C)[C@@H](O)CC(=O)N[C@@H](CC(C)C)C(N)=O)C(C)C)C2=O)C(C)C)cc1)C(C)C` (stereo partly specified): the half-inhibitory concentration (IC50) at 72 h in data set [1] stood at 29.3 nM; in data set [2] it was 299 nM. Also, the IC50 at 144 h in data set [3] is 6 nM; in data set [4], 4 nM; in data set [5] it was 41 nM; in data set [6] it was 39.9 nM. The IC50 in [15] is 58.2 nM; in data set [16], 70.4 nM. Further, the Activity in data set [17] is less than 20%; in data set [8], 34.2%; in [19] it was 26%; in [20], 48%; in [21], “Toxic”; in data set [22], “Non-Toxic”. In addition, the outcome in [18] was Active. For the same molecule, the Drug uptake result in [9] is recorded as “Active”. Further, the Survival in [23] turned out to be 42 days.
